ABCB1 block: inhibitors of human ABCB1 transporter, ABCG2 counter-screen; CCRF-Adr cells, JC-1 efflux, flow cytometry; inhibition, % at 6.6 µM; 190,000 tested, 0.067% active; AID 1326; in the data active means inhibition above about 40%;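 further: 0% = vehicle and 100% = reference inhibitor; higher value means more JC-1 retained so stronger ABCB1 efflux block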
RAM network inh: blocks the yeast RAM network; S. cerevisiae dse1pr::URA3 reporter, 5-FOA growth OD615, 2 d; analog-sensitive cbk1-as2 kinase mutant strain; 190,000 tested, 1.8% active; inhibition, % at 50 µM;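 active means inhibition above a set limit, 3 SD over mean compound inhibition, cut at about 8.4% in these data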;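 further: 0% = DMSO-only wells with no growth and 100% = 10 µM 1-NA-PP1 full growth; inhibition rescues growth on 5-FOA so higher OD means more RAM inhibition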
WT yeast gro inh: growth inhibition of WT yeast, mitochondrial fusion screen; mitochondrial fusion phenotypic screen, WT strain; inhibition, % at 10 µM; 190,000 tested, 2.1% active; AID 1362; in the data active means inhibition above about 58%; tested in S. cerevisiae
L major viab: inhibitors of Leishmania major promastigote growth | Leishmania major promastigotes, resazurin fluorescence viability | inhibition, % at 10 µM | 200,000 tested, 9% active; in the data active means inhibition above about 50%;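 further: promastigotes grown with compound for 44 hours at 28 °C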
ABCG2 inh: blocks JC-1 efflux by human ABCG2 transporter; inhibition, % at 6.6 µM; 190,000 tested, 0.1% active; AID 1325; Q9UNQ0; IgMXP3 cells, flow cytometry;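 active means inhibition above 80%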;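 further: 0% = DMSO and 100% = nicardipine control wells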
Target sequence (Q9UNQ0 whole entry, looked up): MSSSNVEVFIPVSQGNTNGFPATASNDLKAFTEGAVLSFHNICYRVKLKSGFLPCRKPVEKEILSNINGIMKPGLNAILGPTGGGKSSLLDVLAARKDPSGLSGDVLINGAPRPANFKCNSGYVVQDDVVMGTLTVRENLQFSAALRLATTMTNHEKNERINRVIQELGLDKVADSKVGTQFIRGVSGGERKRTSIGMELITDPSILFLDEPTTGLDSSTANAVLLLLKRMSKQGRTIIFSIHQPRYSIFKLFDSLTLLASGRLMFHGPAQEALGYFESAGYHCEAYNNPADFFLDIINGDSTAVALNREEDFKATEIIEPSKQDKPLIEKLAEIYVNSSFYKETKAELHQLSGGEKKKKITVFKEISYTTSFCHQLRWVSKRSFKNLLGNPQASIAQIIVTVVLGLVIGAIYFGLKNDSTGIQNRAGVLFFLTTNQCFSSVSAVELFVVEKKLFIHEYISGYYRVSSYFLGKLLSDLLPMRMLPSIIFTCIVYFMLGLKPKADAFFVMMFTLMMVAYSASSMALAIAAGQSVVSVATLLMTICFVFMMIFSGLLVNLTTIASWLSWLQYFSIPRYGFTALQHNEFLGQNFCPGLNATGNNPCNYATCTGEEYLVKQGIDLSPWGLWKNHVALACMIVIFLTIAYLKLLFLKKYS
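Measure – % inhibition of efflux relative to nicardipine and DMSO · Test system – ABCG2 IgMXP3 and barcoded ABCB1 CCRF-Adr cell mix · Control set – nicardipine as high control, DMSO as low control · Compound – one concentration, 6.6 µM final · Signal – flow cytometry of retained JC-1 fluorescence · Timing – 10 min exposure at 25 °C with rotation, no wash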
Numbers without * were called inactive; . = not tested or not shown. Compounds with a hit are over-represented: about 12% of the library has one in this group of screens.

SMILES	ABCB1 block	RAM network inh	WT yeast gro inh	L major viab	ABCG2 inh
CNCc1ccccc1OCC(=O)Nc1ccccc1	1	1	-10	-1	27
Cc1c(Cl)c(=O)oc2cc(OCC(=O)NCc3cccs3)ccc12	0	1	-18	62*	14
CCOC(=O)C1(Cc2ccc(OC)cc2)CCN(C(=O)CN2CCCCC2=O)CC1	1	-1	3	5	1
CCOC(=O)C1(CCOc2ccccc2)CCN(Cc2ccc(NC(C)=O)cc2)CC1	1	0	-13	87*	2
Cc1ccccc1OCC(=O)N1N=C(c2cccnc2)CC1(O)C(F)(F)F (stereo not given)	1	0	-9	51*	18
COc1ccc(C=O)cc1COc1ccc(F)cc1F	1	1	17	5	5
O=C(Nc1nc2ccccc2n1CCN1CCOCC1)c1ccc(COc2ccccc2Br)o1	2	-1	22	55*	6
Cn1cc(CNCc2cn(C)nc2-c2ccc(C3CCCCC3)cc2)cn1	5	2	-4	94*	4
Cc1cc(NC(=O)C23CC4CC(C2)CC(n2cnc([N+](=O)[O-])n2)(C4)C3)no1	1	3	-14	51*	9
CCOC(=O)c1cnc(-n2nc(C)cc2C)nc1N(CC)CC	0	0	70*	13	4
CC1CCN(CCOCCSc2ccc(Cl)cc2)CC1	0	1	26	93*	1
COc1ccc2c(C)nc(Nc3nc(C)cc(=O)[nH]3)nc2c1	.	.	.	100*	.
CC1=CC(C)(C)N(S(=O)(=O)c2ccc(C)cc2)c2ccc(C)cc21	1	7	63*	100*	16
COc1ccccc1C1c2[nH]c3ccccc3c2CCN1Cc1cnc(C)s1 (stereo not given)	0	1	10	27	0
CCOc1cc(N2CCOCC2)c(OCC)cc1NC(=O)c1c(-c2ccccc2Cl)noc1C	1	1	-27	17	2
Cc1cccc(NC(=O)COC(=O)c2ccc([N+](=O)[O-])o2)c1C	0	0	-1	-1	1
COc1ccc(CCNC(=S)Nc2ccc(C)cc2C)cc1	0	0	69*	8	8
CCOC(=O)c1[nH]c2ccccc2c1NC(=O)Nc1ccc(OC)cc1	0	0	-15	0	11
O=S(=O)(c1ccc(F)c(F)c1)N1CCN(Cc2ccc3c(c2)OCO3)CC1	1	2	-6	78*	2
O=C1C2C3C=CC(C4CC34)C2C(=O)N1/N=C/c1ccc(-c2ccc(F)cc2[N+](=O)[O-])o1 (stereo not given)	1	1	-16	2	3
CCOC(=O)C1(CCc2ccccc2)CCN(Cc2ccccn2)CC1	0	0	12	4	3
CS(=O)(=O)c1ccc(Cl)c(NC(=O)CSc2nc3ccccc3c(=O)n2CCCN2CCOCC2)c1	3	1	-6	85*	51
CC[n+]1c(/C=C2/C=C(C)CC(C)(C)C2)sc2ccc(OC)cc21	0	3	17	100*	2
OCCSc1nc(-c2ccccc2)nc2ccc(F)cc12	1	8	1	9	6
Cn1nc(-c2ccc(Cl)cc2)c2cc(C(=O)NCCCN3CCCC3)sc21	2	0	17	100*	3
SMILES	ABCB1 block	RAM network inh	WT yeast gro inh	L major viab	ABCG2 inh
COc1ccc(-c2csc(Nc3ccccc3)[n+]2Cc2ccccc2)cc1	1	2	21	15	7
COc1ccc(OC)c(N/C(C)=C/C(=O)c2ccc(Br)cc2)c1	3	0	22	3	-1
CN(C)/C=N/c1ncn(-c2ncc(C(F)(F)F)cc2Cl)n1	1	1	-20	-6	9
O=C1C=C(NC(=O)Nc2ccc(Cl)c(Cl)c2)CCC1	0	3	80*	-3	1
COCC(C)n1c(C)cc(C(=O)COC(=O)c2ccc(N3CCCC3=O)cc2)c1C (stereo not given)	2	2	-8	69*	6
Cc1ccccc1-n1ccnc1SCC(=O)NCc1ccco1	0	0	-14	-4	1
O=c1cc(N2CCCCC2)c(-c2ccccc2)nn1Cc1cccc(Cl)c1	1	5	86*	41	4
CCCOc1ccc(C(C(=O)OCCN(CC)CC)c2ccccc2)cc1 (stereo not given)	1	0	31	99*	1
Cc1c(C)c2ccc(OCC(=O)N3CCOCC3)c(C)c2oc1=O	1	0	-3	-5	9
CC(O)c1nc2ccccc2n1CC(=O)N1CCN(c2ccccc2)CC1 (stereo not given)	1	2	-2	-5	1
O=C(CC1S/C(=N/N=C/c2cccs2)NC1=O)Nc1ccc(Cl)cc1 (stereo not given)	0	4	5	99*	0
COc1ccc(C2NC(c3ccc(OC)cc3)C(c3ccccc3)C(=O)C2c2ccccc2)cc1 (stereo not given)	1	3	5	98*	0
COc1cc(/C=C/C(=O)NCCn2c(C)cc3ccccc32)cc(OC)c1OC	3	9.7*	4	18	7
O=C(Nc1ncccc1O)c1cccc(S(=O)(=O)N2CCc3ccccc32)c1	0	1	69*	-8	0
CCC(NS(=O)(=O)c1c(C)[nH]c(=O)[nH]c1=O)C12CC3CC(CC(C3)C1)C2 (stereo not given)	0	0	64*	-3	1
O=[N+]([O-])c1cccc(/C=C/C=N/Nc2nc(N3CCCCC3)nc(N3CCCCC3)n2)c1	-2	4	53	33	-6
COC(=O)C/C(O)=C(/N=Nc1cccc(C(F)(F)F)c1)C(=O)OC	1	3	6	15	2
Cc1oc(-c2cccs2)nc1CN1CC[C@@](O)(c2ccccc2)[C@H]2CCCC[C@@H]21	1	1	26	42	5
CCOC(=O)Cn1c(=O)oc2cc(S(=O)(=O)N3CCCc4ccccc43)ccc21	-1	5	19	81*	1
O=C(c1cccc(OC2CCN(C3CCCC3)CC2)c1)N1CCCCCCC1	0	2	0	89*	0
CCn1c(COc2ccccc2)nnc1SCC(=O)c1cccc([N+](=O)[O-])c1	1	1	7	91*	2
O=C(CN1C(=O)NC2(CCCC2)C1=O)N1CCc2ccccc2C1	0	1	-9	-2	0
Cc1cccc(Nc2nc3c(s2)CCCC3)c1	0	1	16	62*	-1
COc1ccc(C(=O)CSc2nnc(NC(=O)C3CC(=O)N(c4ccccc4C)C3)s2)cc1 (stereo not given)	0	5	-38	2	-1
Cc1noc(C)c1C(=O)N1CCc2ccccc21	0	0	22	-7	-1
COc1ccccc1C(=O)N(CCN(C)C)c1nc2cc(C)cc(C)c2s1	2	0	13	36	5
O=C(NCCc1cccs1)C12CN(Cc3ccccc3)CC1C(c1cccc([N+](=O)[O-])c1)=NO2 (stereo not given)	3	1	16	12	8
COc1ccc(C(=O)Nc2ccccc2C(=O)NC(Cc2ccc(O)cc2)C(=O)NNC(=O)c2ccc(C)cc2)cc1 (stereo not given)	-1	4	-14	-6	-6
